Source: PubChem (several laboratories)
b-catenin transl: modulators of beta-catenin nuclear translocation | nuclear translocation activity, % at 5 µM | 0.3% of 190,000 active | HeLa beta-catenin nuclear translocation, immunofluorescence imaging | AID 1665;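 active = nuclear translocation activity above 50% at 5 µM, with a well cell count of 50 or more; inconclusive = wells under 50 cells across six images, flagged as toxic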;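 also: per-cell ratio of nuclear to cytoplasmic median beta-catenin stain intensity; plate controls were DMSO negative control for no effect and GSK-3 inhibitor IX positive control for full effect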
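System: Human HeLa cells, endogenous beta-catenin | Compound dosing: 5 µM primary, 0.02–20 µM confirmation | Timing: 24 h compound exposure at 37°C, 5% CO2 | Measured by: Fluorescence imaging of beta-catenin antibody stain plus DAPI | Read-out basis: % activation of per-cell nuclear versus cytoplasmic median beta-catenin signal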
Wee1 stabilizer: inhibitors of human Wee1 degradation; P30291; HeLa Luc-Wee1K328M stability, luciferase luminescence; 100% = proteasome inhibitor MG132 effect; reporter increase, % at 5 µM; 1.2% of 220,000 active;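 active = activation above the mean of all tested compounds plus 3 SD, set per screening run, cut at about 8.8% in these data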;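 also: cells exposed to compound for 20 h before luminescence read; 0% = DMSO alone and 100% = MG132 at 30 µM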
Target sequence (P30291 whole entry K328M): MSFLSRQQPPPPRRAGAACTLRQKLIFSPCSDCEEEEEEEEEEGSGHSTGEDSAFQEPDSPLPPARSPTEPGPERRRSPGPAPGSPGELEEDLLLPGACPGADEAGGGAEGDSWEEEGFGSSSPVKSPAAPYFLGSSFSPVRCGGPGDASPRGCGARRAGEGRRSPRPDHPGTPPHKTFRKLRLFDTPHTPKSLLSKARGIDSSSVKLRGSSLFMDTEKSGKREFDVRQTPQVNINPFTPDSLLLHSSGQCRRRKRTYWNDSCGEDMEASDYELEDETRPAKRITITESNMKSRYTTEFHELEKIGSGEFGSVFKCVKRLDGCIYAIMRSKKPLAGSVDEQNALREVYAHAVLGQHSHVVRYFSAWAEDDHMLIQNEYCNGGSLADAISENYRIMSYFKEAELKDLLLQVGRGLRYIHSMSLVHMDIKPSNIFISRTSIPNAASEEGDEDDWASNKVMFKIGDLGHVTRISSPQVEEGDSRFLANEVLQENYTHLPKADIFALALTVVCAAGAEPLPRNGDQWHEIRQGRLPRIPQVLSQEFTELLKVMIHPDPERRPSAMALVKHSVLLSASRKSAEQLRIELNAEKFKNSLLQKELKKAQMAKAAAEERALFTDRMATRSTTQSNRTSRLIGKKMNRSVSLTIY
Insulin prom up: MIN6 insulin promoter up-regulation; MIN6 insulin promoter-GFP reporter, high-content imaging; stronger effect = higher value; z-score at 5 µM; 0.3% of 190,000 active;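 active = z-score above 3 at 5 µM with at least 500 cells counted in the well; inconclusive = wells under 500 cells, flagged as cytotoxic or low count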
MT stabilize HCS: microtubule stabilizers in HeLa cells | HeLa tubulin immunostaining HCS, 24 h; share of cells brighter than vehicle mean+2SD | % tubulin-high responders, % at 10 µM | 0.83% of 200,000 active | AID 2205;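 active = plate Z-score above 3 for both tubulin-high and condensed-nucleus cell shares, with cell loss under 80%, at 10 µM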;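 also: anti alpha tubulin signal scored within the nucleus-defined area of each cell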
Autophagy HCS: autophagy modulation, high-content screen; AID 463193; calls only at 10 µM (by protocol); MEF GFP-LC3 puncta imaging; test concentration mostly 10 µM; 0.98% of 190,000 active;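 active = percentage of spot-positive cells more than 3 SD above its plate mean, without a fluorescence outlier flag or 80% toxicity; inconclusive = no clear call, values can overlap the other calls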;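 also: spot-positive cell cutoff set from DMSO-treated cells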
An asterisk follows results filed as active; i = inactive; u = inconclusive; x = not tested or not shown; + = active, no number. This is a sample that favours compounds with a hit; in the whole collection about 2.9% have one here.

SMILES	b-catenin transl	Wee1 stabilizer	Insulin prom up	MT stabilize HCS	Autophagy HCS
O=C(NCCc1ccccc1)c1ccc(Cl)c([N+](=O)[O-])c1	0	9.4*	0.67	1	i
O=[N+]([O-])c1cccc(-c2nc(NCc3ccccc3)c3ccccc3n2)c1	0	0	-0.37	4	i
Cc1cc(C)c(S(=O)(=O)Nc2ccc(O)cc2)c(C)c1	3	4	0.23	2	i
Cc1nc(CN2CCN(Cc3nc(C(c4ccccc4)c4ccccc4)no3)CC2)cs1	-1	5	-0.44	2	i
NC(=O)CCCc1nc(-c2ccccc2Cl)no1	0	10*	1.5	3	i
COc1ccc(N(CC(=O)Nc2cc(Cl)ccc2OC)S(=O)(=O)c2c(C)noc2C)cc1	0	4	-1.7	16*	i
CCOc1ccccc1NC1=C(Cl)C(=O)N(c2ccccc2)C1=O	-1	-3	0.38	4	i
CC(C)(C)c1nn(-c2ccccc2)c2[nH]c(=O)c(CNc3ccc4c(c3)OCCO4)cc12	x	-2	x	1	i
COc1cccc(NC(=O)c2ccc(NC(=O)C3CC(=O)OC34CCCCC4)cc2)c1 (stereo not given)	0	-1	0.31	4	i
CCOc1ccc2c(c1)C(c1ccc(C)o1)=NNC(c1ccncc1)=N2	-2	0	0.06	4	+
O=C1CCCc2cc3c(cc21)CC1(C3)Cc2cc3c(cc2C1)C(=O)CCC3	72*	7	0.08	x	x
CCOC(=O)c1nnn(-c2nonc2N)c1-c1ccc(OCC)cc1	0	0	3.8*	4	i
O=C(CSc1nnc(NCc2ccccc2)s1)NC1CCS(=O)(=O)C1 (stereo not given)	0	-2	-0.13	x	x
O=C(NCCCN1CCOCC1)C(=O)N/N=C/c1ccccc1O	2	0	-0.16	x	x
CCOc1ccc(C(=O)N(CN2CCCC2=O)c2ccc(C)cc2)cc1	-1	1	-0.31	4	i
Cc1nn(-c2ccccc2)c2[nH]c(=O)c(CNc3ccc(N4CCOCC4)cc3)cc12	1	3	x	52*	i
Cc1ccc(S(=O)(=O)N2CCN(C(C(=O)Nc3ccc(F)cc3)c3ccccc3)CC2)cc1 (stereo not given)	3	6	-0.36	7	i
CC1CCc2c(C(=O)NCc3ccccn3)csc2C1 (stereo not given)	x	9.0*	0.57	2	i
O=C1/C(=N\S(=O)(=O)c2cccs2)C([n+]2cccc(Cc3ccccc3)c2)=C([O-])c2ccccc21	0	-2	6.8*	x	x
COc1ccc(-c2cc(C3CC3)nc(SCC(=O)c3cccs3)c2C#N)cc1	0	-3	0.33	7	+
Cc1cc[n+](-c2ccccc2)c2ccccc12	3	2	-0.63	9	i
Cc1sc2ncnc(Sc3nnnn3-c3ccccc3)c2c1C	-1	-1	0.73	5	i
CCN1C/C(=C\c2cccc([N+](=O)[O-])c2)C(=O)/C(=C/c2cccc([N+](=O)[O-])c2)C1	0	1	0.84	28*	i
O=C(N/N=C/c1c(Nc2cccc(C(F)(F)F)c2)nc2ccccn2c1=O)c1ccccc1	x	1	x	6	+
O=C1NCN(c2ccccc2)C12CCN(CCCC(c1ccc(F)cc1)c1ccc(F)cc1)CC2	0	2	-0.77	3	+
SMILES	b-catenin transl	Wee1 stabilizer	Insulin prom up	MT stabilize HCS	Autophagy HCS
Cn1cc(C2CC(c3ccccc3)=NN2C(=O)c2ccccc2)c2ccccc21 (stereo not given)	1	0	-0.08	24*	i
Cc1cc(C)n2nc(N)c(N=Nc3ccc(Cl)cc3)c2n1	-3	-1	-0.69	4	i
COc1ccc(NC(=O)CSc2nc3ncccc3[nH]2)cc1OC	-4	11*	0.56	1	i
O=C(Nc1ccccc1Br)C1CC(=O)N(c2ccc3c4c(cccc24)CC3)C1 (stereo not given)	4	-1	0.21	38*	i
O=C(NNC1=NC2(CCCC2)Cc2ccccc21)c1ccncc1	-2	1	x	3	i
CCCCC(=O)N(Cc1ccc(F)cc1)C1CCS(=O)(=O)C1 (stereo not given)	1	-1	x	x	x
COc1ccc(OC)c(C2=C[N+](=O)C(C)(C)C(C)(C)N2[O-])c1	x	2	x	3	i
Cc1noc(C)c1C(=O)N1CCN(c2ccc(OCc3ccccc3)cc2)CC1	0	1	0.06	x	x
CCN1CCN(C(=O)/C(C#N)=C/c2ccc(OC(F)F)cc2)CC1	-1	-1	0.07	4	i
CN(CC(O)COc1c(F)cc(Br)cc1F)C1CCCCC1 (stereo not given)	0	-2	x	3	i
c1ccc(-c2cnn3c(-c4ccccc4)c(-c4ccccc4)nc3n2)cc1	-1	8	17*	i	u
CSc1sc(C(=O)NN)c2c1C1(CCC2)SCCS1	-3	-1	-0.25	x	x
COc1ccc(NC(=O)CSc2ccccn2)cc1	x	-1	x	2	i
Cc1ccccc1NC(=O)C1CC(=O)N(c2ccc3c4c(cccc24)CC3)C1 (stereo not given)	x	-2	x	2	i
Cc1ccc(C)c(OCc2nnc(NC(=O)c3ccc4c(c3)OCO4)s2)c1	-1	11*	0.47	x	x
CC1CCN(CCNC(=O)c2ccc(NC(=O)C3CCCO3)cc2)CC1 (stereo not given)	-2	9.3*	-0.86	2	i
C/C(=N\NC(=S)NCc1ccccc1)c1ccc(C)o1	-2	4	0.31	5	i
COc1ccc(CN(CCC#N)CCC2(c3ccccc3)CC(C)N(C)CC2C)cc1OC (stereo not given)	0	-1	-0.23	x	x
CCOC(=O)N/N=C\c1ccc(OC(=O)c2ccc3c(c2)OCO3)cc1	0	0	-0.55	2	+
COc1ccc2o/c(=N/NC(=S)Nc3ccccc3)c(C(N)=O)cc2c1	0	-3	-0.25	7	+
Cc1ccc(C(=O)Nc2cccc(C(=O)NCc3ccco3)c2)cc1	x	0	-1.4	3	i
CCOC(=O)C(C)Sc1nc2c(cnn2-c2ccc(C)cc2)c(=O)[nH]1 (stereo not given)	1	6	x	43*	i
CCOP1(=O)OCC2OC(n3cnc4c(N)ncnc43)C(O)C2O1 (stereo not given)	-1	0	x	x	x
CC(C)C[C@H](NC(=O)c1ccc(OC2CCN(C(=O)C3CC3)CC2)cc1)C(N)=O	1	5	-0.14	3	i
Cc1cc(C)c(S(=O)(=O)Nc2ccc3c(c2)CCC3)c(C)c1	16	1	-0.01	14*	i
CN1CCN(C(=S)c2ccc(-c3cccc([N+](=O)[O-])c3)o2)CC1	0	10*	-0.62	x	x
O=S(=O)(CCSc1nc2ccccc2s1)c1nc2ccccc2s1	3	4	1.3	11*	i
